Source: ChEMBL document CHEMBL1127730, “Bicyclic hydantoins with a bridgehead nitrogen. Comparison of anticonvulsant activities with binding to the neuronal voltage-dependent sodium channel” (J Med Chem, 1994)
Each block holds one compound with its values, some of them ahead of it. Calls of active or inactive are those of the source. The calls are words filed in the database; no cut-off is given here.

Columns and labels:
[1] = test system: Mus musculus; test: Anticonvulsant activity was measured as inhibition of convulsions by maximal electric shock (MES) method in Phase-I by intraperitoneal administration in mice; format: functional
Outline: (§1)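 Mice dosed ip and tested 30 min later. Phase I screen is qualitative: maximal electroshock and subcutaneous metrazol (scMet) seizure tests, plus a rotorod test for neurotoxicity. Reported as the best active dose in mg/kg, with animals protected (or toxic) over the number tested. Run by the NINDS Antiepileptic Drug Development Program.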

[2] = test system: Mus musculus; test: Number of animals protected or toxic compared to number tested maximal electric shock (MES) method in Phase-I by intraperitoneal administration in mice; 3/3; format: functional; outline: as §1
[3] = Partition coefficient (logP); format: physicochemical; conditions: octanol/water
Outline: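 Calculated rather than measured: the parent-structure log P value is summed with π contributions for the substituents. Both sets of constants come from published tables.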

[4] = test system: Mus musculus; test: Number of animals protected or toxic compared to number tested rotarod test in Phase-I by intraperitoneal administration in mice; 8/8; format: functional, organism-based; outline: as §1
[5] = test system: Mus musculus; test: Anticonvulsant activity was measured by rotarod test in Phase -II by intraperitoneal administration in mice; format: functional; conditions: ip
Outline: (§2)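 Phase II quantification in mice dosed ip: ED50 against maximal electroshock seizures and rotorod neurotoxic TD50, both in mg/kg. The 95% confidence intervals are given in brackets. Run by the NINDS Antiepileptic Drug Development Program.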

[6] = biological target: Sodium channel alpha subunits; brain (Types I, II, III) (Rattus norvegicus, UniProt P04775+P04774+P08104); test: Inhibition of binding to sodium channel of rat cerebral cortex; format: tissue-based
Outline: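 Rat cerebral cortex synaptosomes (~1 mg protein) incubated 40 min at 25 °C with 10 nM [3H]BTX-B, 50 μg/mL scorpion venom and test compound at seven concentrations. Filtration, ice-cold buffer washes, scintillation counting. Nonspecific binding defined with 300 μM veratridine. Triplicate runs with 40 μM DPH control tube. IC50 by Probit analysis, excluding doses giving <10% or >90% inhibition.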

[7] = test system: Mus musculus; test: Anticonvulsant activity was measured as inhibition of convulsions by subcutaneous administration in mice; format: functional; outline: as §1
[8] = test system: Mus musculus; test: Time taken for measure Anticonvulsant activity in Phase -II by intraperitoneal administration in mice; format: functional
[9] = test system: Mus musculus; test: Anticonvulsant activity was measured as inhibition of convulsions by rotarod test in Phase-I by intraperitoneal administration in mice; format: functional; outline: as §1
[10] = test system: Mus musculus; test: Anticonvulsant activity was measured by maximal electric shock (MES) method in Phase -II by intraperitoneal administration in mice; format: functional; conditions: ip; outline: as §2
[11] = test system: Mus musculus; test: Number of animals protected or toxic compared to number tested in subcutaneous administration in mice; 1/1; format: functional; outline: as §1
[12] = test system: Mus musculus; test: Number of animals protected or toxic compared to number tested in subcutaneous administration in mice; 4/4; format: functional; outline: as §1
[13] = test system: Mus musculus; test: Number of animals protected or toxic compared to number tested rotarod test in Phase-I by intraperitoneal administration in mice; 4/4; format: functional; outline: as §1
[14] = test system: Mus musculus; test: Number of animals protected or toxic compared to number tested maximal electric shock (MES) method in Phase-I by intraperitoneal administration in mice; 1/1; format: functional; outline: as §1
[15] = test system: Mus musculus; test: Number of animals protected or toxic compared to number tested maximal electric shock (MES) method in Phase-I by intraperitoneal administration in mice; 1/3; format: functional; outline: as §1
[16] = test system: Mus musculus; test: Number of animals protected or toxic compared to number tested rotarod test in Phase-I by intraperitoneal administration in mice; 1/4; format: functional; outline: as §1
[17] = test system: Mus musculus; test: Number of animals protected or toxic compared to number tested in subcutaneous administration in mice; 3/4; format: functional, organism-based; outline: as §1

- logP [3]: 3.05
- IC50 [6]: 160 µM
Structure (SMILES): O=C1OC2(c3ccccc3)CCCCCN1C2=O (stereo not drawn)
- Activity [1]: 100 mg/kg
- Activity [2]: 3
- Activity [4]: Active
- TD50 [5]: 147 mg/kg
- Activity [7]: 100 mg/kg
- Time [8]: 0.25 h
- Activity [9]: 100 mg/kg
- ED50 [10]: 66 mg/kg
- Activity [11]: Active

- logP [3]: 2.65
Structure (SMILES): O=C1O[C@@]2(c3ccccc3)CCCCN1C2=O
- Activity [1]: >300 mg/kg
- Activity [7]: 300 mg/kg
- Activity [9]: >300 mg/kg
- Activity [11]: 1

Structure (SMILES): CCCC1(c2ccccc2)NC(=O)NC1=O (stereo not drawn)
- Activity [12]: 4
- Activity [1]: 30 mg/kg
- logP [3]: 1.96
- Activity [13]: 4
- TD50 [5]: 85 mg/kg
- Activity [14]: 1
- IC50 [6]: 162 µM
- Activity [7]: 100 mg/kg
- Time [8]: 1 h
- Activity [9]: 100 mg/kg
- ED50 [10]: 25 mg/kg

- logP [3]: 2.46
Structure (SMILES): O=C1NC(=O)C(c2ccccc2)(c2ccccc2)N1 [PHENYTOIN]
- Time [8]: 2 h
- ED50 [10]: 10 mg/kg

Structure (SMILES): CCCCC1(c2ccccc2)NC(=O)NC1=O (stereo not drawn)
- logP [3]: 2.46
- IC50 [6]: 103 µM

Structure (SMILES): CCCCCC1(c2ccccc2)NC(=O)NC1=O (stereo not drawn)
- logP [3]: 2.96
- IC50 [6]: 39 µM

Structure (SMILES): NC(=O)C1(c2ccccc2)CCCCCNC1=O (stereo not drawn)
- Activity [12]: 4
- Activity [15]: 1
- Activity [1]: 100 mg/kg
- Activity [13]: 4
- Activity [7]: 300 mg/kg
- Activity [9]: 300 mg/kg

- logP [3]: -0.37
- IC50 [6]: > 1000 µM
Structure (SMILES): CN1C(=O)OC(C)(C)C1=O [TRIMETHADIONE]
- TD50 [5]: 810 mg/kg
- Time [8]: 1 h

- logP [3]: 2.65
Structure (SMILES): CCC1(c2ccccc2)OC(=O)N(C)C1=O (stereo not drawn)
- Activity [1]: 300 mg/kg
- TD50 [5]: 504 mg/kg
- Activity [14]: 1
- Activity [16]: 1
- Activity [7]: 30 mg/kg
- Time [8]: 0.5 h
- Activity [9]: 300 mg/kg
- Activity [11]: 1

Structure (SMILES): O=C1NC2(c3ccccc3)CCCCCN1C2=O (stereo not drawn)
- Activity [1]: 100 mg/kg
- Activity [2]: 3
- logP [3]: 2.51
- Activity [13]: 4
- TD50 [5]: 124 mg/kg
- IC50 [6]: 427 µM
- Activity [7]: >300 mg/kg
- Time [8]: 0.25 h
- Activity [9]: 300 mg/kg
- ED50 [10]: 86 mg/kg

Structure (SMILES): CCCCC1(c2ccccc2)NC(=O)N(C)C1=O (stereo not drawn)
- logP [3]: 3.01
- IC50 [6]: 285 µM

Structure (SMILES): O=C1NC2(c3ccccc3)CCCCN1C2=O (stereo not drawn)
- Activity [1]: 100 mg/kg
- Activity [17]: Weak activity
- Activity [2]: 3
- logP [3]: 2.01
- Activity [13]: Active
- IC50 [6]: 700 µM
- Activity [7]: 100 mg/kg
- Activity [9]: 300 mg/kg
